# The source made the active and inactive calls. The rule behind the calls is not given here.
# Legend:
# [1] = molecular target: T1, G-protein coupled receptor 68 (Homo sapiens, UniProt Q15743); test: Positive allosteric modulator activity at GPR68 expressed in human HEK293T cells assessed as cAMP production in presence of H+ proton by Split-luciferase based luminescence counter analysis (reference value: 26.4 to 43.8 %); type: functional, cell-based
# Outline: (§1)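 Proton concentration-response of GPR68 (wild type or E160A/K/Q, R189L/M, H269F mutants) in transiently transfected HEK293-T cells. Read-out: GloSensor cAMP, with luciferin loading 90 min at 37°C at pH 8.4. Run with and without increasing modulator concentrations; 20 min at room temperature before luminescence. Proton KA fixed to the proton EC50 without modulator. KB, τA, α, β fitted globally with an operational allosteric model. n=4.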
# [2] = molecular target: T1, G-protein coupled receptor 68; test: Binding affinity to GPR68 expressed in human HEK293T cells assessed as cAMP production in presence of H+ proton by Split-luciferase based luminescence counter analysis; type: cell-based; settings: filed as positive allosteric modulator; outline: as §1
# [3] = molecular target: T1, G-protein coupled receptor 68; test: Positive allosteric modulator activity at GPR68 expressed in human HEK293T cells assessed as cAMP production in presence of H+ proton by Split-luciferase based luminescence counter analysis (reference value: 6.53 to 6.72); type: functional, cell-based
# [4] = molecular target: C-X-C chemokine receptor type 4 (Homo sapiens) (UniProt P61073); test: Agonist activity against CXCR4 receptor (unknown origin) transfected in human HEK293T cells at 10 uM incubated for 15 mins in presence of CXCL12 by luminescence counter analysis; type: functional, cell-based
# Outline: (§2)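 HEK293-T cells transiently transfected with CXCR4 and the GloSensor cAMP reporter, plated in DMEM with 1% dialyzed FBS. Test compound at 10 μM in 20 mM HEPES/HBSS, pH 7.4, 15 min at room temperature. Agonist mode: luciferin (4 mM final) plus 200 nM isoproterenol added, 20 min. Antagonist mode: compound 10 min, then reference agonist at EC80 for 10 min, then luciferin/isoproterenol. Luminescence read. CXCL12 (1 or 3 μM) is the agonist control and AMD3100 (10 μM) the antagonist control. n=2.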
# [5] = molecular target: C-X-C chemokine receptor type 4 (Homo sapiens) (UniProt P61073); test: Antagonist activity against CXCR4 receptor (unknown origin) transfected in human HEK293T cells at 10 uM incubated for 15 mins in presence of AMD3100 by luminescence counter analysis; type: functional, cell-based; outline: as §2
# [6] = Positive allosteric modulator activity at GPR68 R189M mutant transfected in human HEK293T cells assessed as proton-mediated calcium release at 10 uM incubated for 10 mins by Fluo-4 Direct calcium dye based FLIPR assay (reference value: 1.43 +/- 0.01 %); settings: HEK-293T, condition central nervous system disease
# [7] = Positive allosteric modulator activity at GPR68 H269F mutant transfected in human HEK293T cells assessed as proton-mediated calcium release at 10 uM incubated for 10 mins by Fluo-4 Direct calcium dye based FLIPR assay (reference value: 6.44 +/- 0.02); type: cell-based; settings: HEK-293T
# [8] = Positive allosteric modulator activity at GPR68 E160K mutant transfected in human HEK293T cells assessed as proton-mediated calcium release at 10 uM incubated for 10 mins by Fluo-4 Direct calcium dye based FLIPR assay (reference value: 1.38 +/- 0.01 %); settings: HEK-293T, condition central nervous system disease
# [9] = molecular target: T1, G-protein coupled receptor 68; test: Positive allosteric modulator activity at GPR68 expressed in human HEK293T cells assessed as proton-mediated calcium release at 10 uM incubated for 10 mins by Fluo-4 Direct calcium dye based FLIPR assay (reference value: 1.30 %); type: functional, cell-based
# [10] = Positive allosteric modulator activity at GPR68 R189L mutant transfected in human HEK293T cells assessed as proton-mediated calcium release at 10 uM incubated for 10 mins by Fluo-4 Direct calcium dye based FLIPR assay (reference value: 6.85 +/- 0.02); type: cell-based; settings: HEK-293T
# [11] = Positive allosteric modulator activity at GPR68 H269F mutant transfected in human HEK293T cells assessed as proton-mediated calcium release at 10 uM incubated for 10 mins by Fluo-4 Direct calcium dye based FLIPR assay (reference value: 1.57 +/- 0.01 %); settings: HEK-293T, condition central nervous system disease
# [12] = Positive allosteric modulator activity at GPR68 E160Q mutant transfected in human HEK293T cells assessed as proton-mediated calcium release at 10 uM incubated for 10 mins by Fluo-4 Direct calcium dye based FLIPR assay (reference value: 6.86 +/- 0.04); type: cell-based; settings: HEK-293T
# [13] = Positive allosteric modulator activity at GPR68 R189M mutant transfected in human HEK293T cells assessed as proton-mediated calcium release at 10 uM incubated for 10 mins by Fluo-4 Direct calcium dye based FLIPR assay (reference value: 6.77 +/- 0.01); type: cell-based; settings: HEK-293T
# [14] = Positive allosteric modulator activity at GPR68 R189L mutant transfected in human HEK293T cells assessed as proton-mediated calcium release at 10 uM incubated for 10 mins by Fluo-4 Direct calcium dye based FLIPR assay (reference value: 1.42 +/- 0.01 %); settings: HEK-293T, condition central nervous system disease
# [15] = Positive allosteric modulator activity at GPR68 E160Q mutant transfected in human HEK293T cells assessed as proton-mediated calcium release at 10 uM incubated for 10 mins by Fluo-4 Direct calcium dye based FLIPR assay (reference value: 1.25 +/- 0.01 %); settings: HEK-293T, condition central nervous system disease
# [16] = Positive allosteric modulator activity at GPR68 E160K mutant transfected in human HEK293T cells assessed as proton-mediated calcium release at 10 uM incubated for 10 mins by Fluo-4 Direct calcium dye based FLIPR assay (reference value: 6.79 +/- 0.02); type: cell-based; settings: HEK-293T
# [17] = molecular target: T2, G-protein coupled receptor 65 (Homo sapiens, UniProt Q8IYL9); test: Antagonist activity against GPR65 (unknown origin) transfected in human HEK293T cells incubated for 15 mins by luminescence counter analysis; type: functional, cell-based
# Outline: (§3)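 GloSensor split-luciferase cAMP assay. HEK293-T cells transiently co-transfected with GPR65 (wild type or the D153A, R187L, F242A or Y272A mutant) and GloSensor 7A reporter. Cells plated in DMEM with 1% dialyzed FBS for at least 6 h, then loaded with luciferin (4 mM, in drug buffer pH 8.4) for 90 min at 37°C. Compounds added at set pH in HBSS with 10 mM HEPES/10 mM MES, with TAPS for higher pH. Luminescence read after about 20 min at room temperature. Data normalized to buffer basal and fitted to a 4-parameter logistic.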
# [18] = molecular target: T2, G-protein coupled receptor 65; test: Antagonist activity against GPR65 (unknown origin) transfected in human HEK293T cells incubated for 15 mins by luminescence counter analysis relative to control; type: functional, cell-based; outline: as §3
# [19] = molecular target: T2, G-protein coupled receptor 65; test: Agonist activity against GPR65 (unknown origin) transfected in human HEK293T cells on pH 6.80 to 7.40 at 30 uM incubated for 15 mins by luminescence counter analysis; type: functional, cell-based
# HEK293T [20] = test: Antagonist activity against GPR65 R187L mutant (unknown origin) transfected in human HEK293T cells incubated for 15 mins by luminescence counter analysis; type: cell-based; settings: filed as antagonist; outline: as §3
# HEK293T [21] = test: Antagonist activity against GPR65 Y272A mutant (unknown origin) transfected in human HEK293T cells incubated for 15 mins by luminescence counter analysis; type: cell-based; settings: filed as antagonist; outline: as §3
# [22] = Antagonist activity against GPR65 D153A mutant (unknown origin) transfected in human HEK293T cells incubated for 15 mins by luminescence counter analysis; type: cell-based; settings: HEK-293T, 0.25 h; outline: as §3
# [23] = Antagonist activity against GPR65 D153A mutant (unknown origin) transfected in human HEK293T cells incubated for 15 mins by luminescence counter analysis relative to control; settings: HEK-293T, 0.25 h, condition central nervous system disease; outline: as §3
# HEK293T [24] = test: Antagonist activity against GPR65 F242A mutant (unknown origin) transfected in human HEK293T cells incubated for 15 mins by luminescence counter analysis; type: cell-based; settings: filed as antagonist; outline: as §3
# [25] = molecular target: T2, G-protein coupled receptor 65; test: Agonist activity against GPR65 (unknown origin) transfected in human HEK293T cells incubated for 15 mins by luminescence counter analysis; type: functional, cell-based; settings: filed as agonist; outline: as §3
# [26] = filed as positive allosteric modulator
# T1 sequence (Q15743 whole entry): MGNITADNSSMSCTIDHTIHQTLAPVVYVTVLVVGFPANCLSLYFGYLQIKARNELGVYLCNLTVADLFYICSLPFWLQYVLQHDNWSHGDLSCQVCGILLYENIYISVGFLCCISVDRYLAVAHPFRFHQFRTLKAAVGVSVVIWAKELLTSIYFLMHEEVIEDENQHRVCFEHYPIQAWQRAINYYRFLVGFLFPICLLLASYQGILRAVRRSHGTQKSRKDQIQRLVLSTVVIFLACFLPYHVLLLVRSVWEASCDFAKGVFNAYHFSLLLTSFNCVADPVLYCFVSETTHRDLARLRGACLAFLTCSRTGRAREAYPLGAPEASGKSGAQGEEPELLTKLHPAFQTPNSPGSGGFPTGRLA
# T2 sequence (Q8IYL9 whole entry): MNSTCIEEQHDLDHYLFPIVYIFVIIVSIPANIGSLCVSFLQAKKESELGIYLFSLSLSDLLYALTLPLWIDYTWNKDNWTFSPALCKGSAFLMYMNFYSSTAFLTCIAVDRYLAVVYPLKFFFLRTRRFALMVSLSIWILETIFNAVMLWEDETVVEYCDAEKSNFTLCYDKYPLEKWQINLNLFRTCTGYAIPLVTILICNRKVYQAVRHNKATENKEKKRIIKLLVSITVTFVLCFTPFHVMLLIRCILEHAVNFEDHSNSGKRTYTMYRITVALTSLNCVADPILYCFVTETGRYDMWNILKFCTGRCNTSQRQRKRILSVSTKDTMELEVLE
# Sequence of C-X-C chemokine receptor type 4 (Homo sapiens) (P61073 whole entry): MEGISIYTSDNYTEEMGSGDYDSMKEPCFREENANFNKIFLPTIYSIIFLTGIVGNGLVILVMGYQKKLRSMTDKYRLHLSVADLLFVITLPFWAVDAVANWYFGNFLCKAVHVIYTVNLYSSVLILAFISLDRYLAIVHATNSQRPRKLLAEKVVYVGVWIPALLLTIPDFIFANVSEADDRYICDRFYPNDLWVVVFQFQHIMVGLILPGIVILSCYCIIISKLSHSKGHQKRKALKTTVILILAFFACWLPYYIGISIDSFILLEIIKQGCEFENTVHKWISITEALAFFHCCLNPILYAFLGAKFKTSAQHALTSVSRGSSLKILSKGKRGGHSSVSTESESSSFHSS
smiles,measurement,setting,value
CC(=O)c1cccc(-c2nc(N)nc(Nc3ccc(C)cc3)n2)c1,Emax,[1]; [26],67.3%
same,pKb,[2],6.31
same,EC50,[3],57.5 nM
O=C1CN=C(c2ccccc2Cl)c2cc([N+](=O)[O-])ccc2N1,Activity,[4],inactive
same,Activity,[5],inactive
COc1ccc(CNc2nc(N)nc(-c3ccccc3CO)n2)cc1,pKb,[2],4.35
Cc1ccc(-c2nc(N)nc(NCc3ccccc3)n2)c2cccnc12,Emax,[1],31%
same,pKb,[2],4.92
same,EC50,[3],95.5 nM
Nc1nc(NCc2ccccc2)nc(-c2cc(F)cc(F)c2)n1,Emax at 10 µM,[6],1.41%
same,EC50,[7],324 nM
same,Emax at 10 µM,[8],1.38%
same,Emax,[9],1.24%
same,EC50,[10],105 nM
same,Emax,[1]; [26],70.7%
same,Emax at 10 µM,[11],1.63%
same,EC50,[12],102 nM
same,EC50,[13],141 nM
same,Emax at 10 µM,[14],1.49%
same,Emax at 10 µM,[15],1.11%
same,EC50,[16],141 nM
same,EC50,[3],110 nM
Nc1nc(NCc2ccccc2)nc(-c2ccc(CO)cc2)n1,pKb,[2],4.93
Nc1nc(NCc2cccc(F)c2)nc(-c2cccc(F)c2N)n1,pKb,[2],3.88
Nc1nc(NCc2cc[nH]n2)nc(-c2ccccc2CO)n1,pKb,[2],5.17
COc1ccc(-c2csc(NC(=O)CSc3nc[nH]n3)n2)cc1OC,EC50,[17],501 nM
same,Emax,[18],2.2%
same,Activity,[19],inactive
same,Activity,HEK293T [20],Active
same,Activity,HEK293T [21],Active
same,EC50,[22],6310 nM
same,Emax,[23],1.5%
same,Activity,HEK293T [24],Active
CN1N=C(SCc2ccc(Cl)cc2Cl)Sc2c1cnn(C)c2=O,EC50,[17],7760 nM
same,Emax,[18],7.6%
same,Activity,HEK293T [20],Active
same,Activity,HEK293T [21],Active
same,Activity,[25],Active
same,EC50,[22],1290 nM
same,Emax,[23],8.1%
same,Activity,HEK293T [24],Active
O=C1CCc2cc(-c3csc(NC(=O)c4ccc(-c5ccccc5F)o4)n3)ccc2N1,Activity,[17]; filed as antagonist,Active
O=C1CN=C(c2ccccc2F)c2cc(Cl)ccc2N1,Activity,[4],inactive
same,Activity,[5],inactive
COc1ccc(-c2nc(N)nc(NCc3ccccc3)n2)c(CO)c1,pKb,[2],4.43
Nc1nc(NCc2ccccc2F)nc(-c2ccc(F)cc2N)n1,pKb,[2],4.23
O=C1CN=C(c2ccccc2)c2cc(Cl)ccc2N1,Activity,[4],inactive
same,Activity,[5],inactive
Nc1nc(NCc2ccccc2F)nc(-c2cccc(F)c2N)n1,pKb,[2],4.11
O=C1N[C@H](c2ccccc2[N+](=O)[O-])c2c(-c3ccccc3)n[nH]c21,Emax,[1]; [26],50.8%
same,pKb,[2],5.48
same,EC50,[3],186 nM
